Data taken from publication PMC7181426 (Clinical Drug Investigation, 2020).
Several values for one entry are separate records, joined by “and”; a condition that tells them apart may be missing. Identical values can stand only once. Marks after values point to notes of the source that are not given here.

What was measured:
[1] = cited from earlier work
Multiple-dose = type: in vivo, human; settings: for AUC: AUC12, Mean (SD); for Cmax: Mean (SD); for Tmax: Median; for Ae12%, Mean (SD) / Ae12, Mean (SD): urine
[2] = Safety: treatment-emergent adverse events, single-dose study; type: in vivo, human
In short: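 Adverse events were monitored throughout the study in subjects randomized 3:1 to test compound or placebo. Single-dose subjects were discharged on day 3 and returned on day 7; twice-daily subjects were discharged on day 10 and returned on day 13. Events were coded by System Organ Class and preferred term (MedDRA 12.1). The investigator assessed relatedness and graded severity as mild, moderate or severe.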

[3] = male, human, plasma, oral, 10 mg, Japanese, 10 mg bid, Day 1
[4] = male, human, plasma, oral, 10 mg, Japanese, 10 mg bid, Day 7
[5] = male, human, plasma, oral, 30 mg, Japanese, 30 mg bid, Day 1
[6] = male, human, plasma, oral, 30 mg, Japanese, 30 mg bid, Day 7
[7] = male, human, plasma, oral, 100 mg, Japanese, 100 mg bid, Day 1
[8] = male, human, plasma, oral, 100 mg, Japanese, 100 mg bid, Day 7
[9] = Caucasian, single dose 20 mg (n = 6)
[10] = Caucasian, single dose 60 mg (n = 6)
[11] = Caucasian, single dose 200 mg (n = 6)
[12] = Japanese, single dose 20 mg (n = 6)
[13] = Japanese, single dose 60 mg (n = 6)
[14] = Japanese, single dose 200 mg (n = 6)

NC(=O)c1cnc2[nH]ccc2c1N[C@@H]1[C@@H]2CC3C[C@H]1C[C@@](O)(C3)C2 [peficitinib, Peficitinib]
median tmax ([1]; healthy, fasted, mainly Caucasian men, 3–30 mg ref 11): 1 h | attainment of steady-state plasma levels by ([1]; multiple twice-daily dosing (30–200 mg twice daily), USA ref 11): ≤ 3 days | cumulative amounts excreted unchanged in urine, range ([1]; primarily Caucasian population in the USA, single oral doses of 30–200 mg ref 11): 3.9 to 22.1 mg | CL/F, Mean (SD) (Multiple-dose; Japanese, 10 mg bid, Day 1): 87.7 (23.6) L/h | CL/F, Mean (SD) (Multiple-dose; Japanese, 10 mg bid, Day 7): 71.0 (13.6) L/h | CL/F, Mean (SD) (Multiple-dose; Japanese, 30 mg bid, Day 1): 83.3 (14.6) L/h | CL/F, Mean (SD) (Multiple-dose; Japanese, 30 mg bid, Day 7): 69.6 (13.5) L/h | CL/F, Mean (SD) (Multiple-dose; Japanese, 100 mg bid, Day 1): 71.2 (8.7) L/h | CL/F, Mean (SD) (Multiple-dose; Japanese, 100 mg bid, Day 7): 55.7 (9.3) L/h | AUC12 on day 7 higher than AUC12 after the first dose (Multiple-dose; Japanese, 10–100 mg bid): 25–37% | Cmax on day 7 higher than Cmax after the first dose (Multiple-dose; Japanese, 10–100 mg bid): 13–28% | Steady-state plasma concentrations achieved by (Multiple-dose; Japanese, twice-daily dosing, visual prediction): ≤ 3 days | half-life at 7 day (Multiple-dose; male, human, plasma, oral): 6 to 7.4 h | half-life (Multiple-dose; male, human, plasma, oral, 10 mg): 6 h | AUC (Multiple-dose; [3]): 0.115 µg·h/mL | AUC (Multiple-dose; [4]): 0.145 µg·h/mL | Cmax (Multiple-dose; [3]): 0.0285 µg/mL | Cmax (Multiple-dose; [4]): 0.0364 µg/mL | Tmax (Multiple-dose; [3]): 1.5 h | Tmax (Multiple-dose; [4]): 2.5 h | half-life (Multiple-dose; male, human, plasma, oral, 30 mg): 6.1 h | AUC (Multiple-dose; [5]): 0.354 µg·h/mL | AUC (Multiple-dose; [6]): 0.444 µg·h/mL | Cmax (Multiple-dose; [5]): 0.0935 µg/mL | Cmax (Multiple-dose; [6]): 0.106 µg/mL | Tmax (Multiple-dose; [5]): 2 h | Tmax (Multiple-dose; [6]): 2 h | half-life (Multiple-dose; male, human, plasma, oral, 100 mg): 7.4 h | AUC (Multiple-dose; [7]): 1.34 µg·h/mL | AUC (Multiple-dose; [8]): 1.83 µg·h/mL | Cmax (Multiple-dose; [7]): 0.383 µg/mL | Cmax (Multiple-dose; [8]): 0.483 µg/mL | Tmax (Multiple-dose; [7]): 2 h | Tmax (Multiple-dose; [8]): 2 h | Ae12%, Mean (SD) (Multiple-dose; Japanese, 10 mg bid, Day 1): 14.9 (4.4) %dose | Ae12, Mean (SD) (Multiple-dose; Japanese, 10 mg bid, Day 1): 1.5 (0.4) mg | Ae12%, Mean (SD) (Multiple-dose; Japanese, 10 mg bid, Day 7): 32.0 (3.4) %dose | Ae12, Mean (SD) (Multiple-dose; Japanese, 10 mg bid, Day 7): 3.2 (0.3) mg | Ae12%, Mean (SD) (Multiple-dose; Japanese, 30 mg bid, Day 1): 15.6 (4.0) %dose | Ae12, Mean (SD) (Multiple-dose; Japanese, 30 mg bid, Day 1): 4.7 (1.2) mg | Ae12%, Mean (SD) (Multiple-dose; Japanese, 30 mg bid, Day 7): 26.4 %dose and 26.4 (4.2) %dose | Ae12, Mean (SD) (Multiple-dose; Japanese, 30 mg bid, Day 7): 7.9 (1.3) mg | Ae12%, Mean (SD) (Multiple-dose; Japanese, 100 mg bid, Day 1): 19.2 (2.7) %dose | Ae12, Mean (SD) (Multiple-dose; Japanese, 100 mg bid, Day 1): 19.2 (2.7) mg | Ae12%, Mean (SD) (Multiple-dose; Japanese, 100 mg bid, Day 7): 37.7 %dose and 37.7 (9.8) %dose | Ae12, Mean (SD) (Multiple-dose; Japanese, 100 mg bid, Day 7): 37.7 (9.8) mg | Any TEAE [2, 9]: 0 n (%) | Blood potassium increased [2, 9]: 0 n (%) | Diarrhea [2, 9]: 0 n (%) | White blood cell count increased [2, 9]: 0 n (%) | Any TEAE [2, 10]: 1 (16.7) n (%) | Blood potassium increased [2, 10]: 0 n (%) | Diarrhea [2, 10]: 1 (16.7)^b n (%) | White blood cell count increased [2, 10]: 0 n (%) | Any TEAE [2, 11]: 0 n (%) | Blood potassium increased [2, 11]: 0 n (%) | Diarrhea [2, 11]: 0 n (%) | White blood cell count increased [2, 11]: 0 n (%) | Any TEAE [2, 12]: 1 (16.7) n (%) | Blood potassium increased [2, 12]: 1 (16.7)^b n (%) | Diarrhea [2, 12]: 0 n (%) | White blood cell count increased [2, 12]: 0 n (%) | Any TEAE [2, 13]: 2 (33.3) n (%) | Blood potassium increased [2, 13]: 0 n (%) | Diarrhea [2, 13]: 0 n (%) | White blood cell count increased [2, 13]: 2 (33.3) n (%) | Any TEAE [2, 14]: 1 (16.7) n (%) | Blood potassium increased [2, 14]: 0 n (%)
